Exocytosis inh: blocks lytic granule exocytosis; TALL-104 LAMP-1 surface exposure, flow cytometry; cells stimulated with thapsigargin and PMA; inhibition, % at 10 µM; actives 0.66% (n = 360,000);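 active = inhibition above about 55%, limit read from the data; inconclusive = no clear call, values can overlap the other calls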
Myeloid diff MLP: myeloid differentiation induction | ER-HoxA9 myeloid progenitors, lysozyme-GFP differentiation, flow cytometry | calls only at 10 µM | actives 1% (n = 360,000);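 active = normalized GFP-positive differentiation at or above the plate's own cutoff, the solvent-only control mean plus 3 SD; inconclusive = no clear call, values can overlap the other calls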;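 note: cells exposed to compound for four days before flow analysis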
ATG4B inh: ATG4B (human) cysteine protease inhibition. actives 0.51% (n = 340,000). Q9Y4P1. inhibition, % at 8.33 µM. ATG4B cleavage of LC3-PLA2, NBD-HPC fluorescence, 1 h; in the data active = inhibition above about 40%
Target sequence (Q9Y4P1 whole entry, looked up): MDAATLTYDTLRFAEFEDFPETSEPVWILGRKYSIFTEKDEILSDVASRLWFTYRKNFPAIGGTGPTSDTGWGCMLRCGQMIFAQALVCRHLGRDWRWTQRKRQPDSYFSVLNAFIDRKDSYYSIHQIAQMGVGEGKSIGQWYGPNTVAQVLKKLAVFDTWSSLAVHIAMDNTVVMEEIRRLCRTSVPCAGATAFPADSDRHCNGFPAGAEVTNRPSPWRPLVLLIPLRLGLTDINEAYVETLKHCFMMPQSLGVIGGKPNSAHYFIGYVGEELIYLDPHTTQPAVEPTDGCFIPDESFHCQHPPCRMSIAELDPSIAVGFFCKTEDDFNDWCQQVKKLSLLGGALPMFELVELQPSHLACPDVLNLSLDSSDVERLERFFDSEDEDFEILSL
ABCB6 inh 2: inhibitors of human ABC transporter ABCB6; Q9NP58; K562-ABCB6 porphyrin accumulation, flow cytometry, 1 h; hits give low values; fluorescence ratio to DMSO, % at 10 µM; actives 0.19% (n = 360,000);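 active = fluorescence ratio to DMSO below 75%, the collection mean minus 3 SD; inconclusive = too few cells collected in the well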;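 note: signal is porphyrin accumulated inside mitochondria; 100% equals median channel fluorescence of DMSO control wells; lower ratio means ABCB6 inhibition with less porphyrin fluorescence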
CendR NRP1 mod: alters CendR peptide binding to human NRP-1 | actives 0.85% (n = 360,000) | FAM-RPARPAR peptide binding to NRP-1, fluorescence polarization | AID 602438 | inhibition, % at 25 µM | O14786;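 active = inhibition or corrected inhibition above about 18%, plus a signal ratio from 0.5 to 1.5, limit read from the data, passing the limit was not always enough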
Arrestin-AP2 inh: human beta-arrestin and AP2 interaction inhibition; actives 0.31% (n = 340,000); FITC-arrestin peptide / GST-AP2 beads, flow cytometry; AP2 beta2 appendage carries R879A mutation; AID 504490; inhibition, % at 10 µM;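 active = inhibition above a set limit, near 3 SD of compounds lacking own fluorescence, cut at about 54% in these data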;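 note: plate controls were DMSO wells for no effect and 5 µM unlabelled arrestin peptide for full effect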
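Test system: GST-tagged AP2 beta2-adaptin appendage (R879A) on 4 µm glutathione beads; also added: fluorescein-tagged arrestin peptide at 50 nM final; timing: 12 min plus 1 h, RT; signal: flow cytometry, FL1 (488/535 nm); read-out: percent drop in bead-associated FITC signal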
Arr AP2 CP1: human beta-arrestin and AP2 interaction inhibition, cherry pick; AID 504908; shares compounds with Arrestin-AP2 inh; actives 2% (n = 1,300); inhibition, % at 10 µM; GST-AP2 beads, FITC arrestin peptide binding, flow cytometry; GST-fused beta2-adaptin appendage, R879A mutant;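 active = inhibition above a set limit, roughly 3 SD of non-fluorescent compound noise, cut at about 38% in these data; inactive = inhibition at or below that limit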;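 note: loss of bead fluorescence from 50 nM FITC arrestin peptide bound to appendage; 0% = negative control wells and 100% = excess unlabelled arrestin peptide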
GST GSH counter: GST-GSH bead binding interference, counter-screen. inhibition, % at 10 µM. GST-fluorescein binding to GSH beads, fluorescence. actives 2% (n = 1,300). shares compounds with Arrestin-AP2 inh;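 active = inhibition above 50%, about 3 SD of the inhibition seen with non-fluorescent compounds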;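 note: fluorescein maleimide labelled GST captured on 4 micron glutathione beads; higher means more loss of bead fluorescence from quenching or blocked binding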
Starred values were filed as active, the others as inactive; i = inactive; ? = inconclusive; · = no result given. A selection: hits, their analogues and other compounds. The true share with any hit is near 3.3%.

SMILES | Exocytosis inh | Myeloid diff MLP | ATG4B inh | ABCB6 inh 2 | CendR NRP1 mod | Arrestin-AP2 inh | Arr AP2 CP1 | GST GSH counter
CCCCN(Cc1ccccc1)c1ncnc2nc[nH]c12 | 0 | i | 7 | 93 | -17 | 10 | · | ·
O=C(CCCn1c(=O)[nH]c2ccccc2c1=O)Nc1ccc(F)cc1 | -1 | i | -3 | 102 | 10 | 57* | -9 | -10
O=C(NCc1nnc2c(C(F)(F)F)cc(Cl)cn12)c1cccs1 | -3 | i | -3 | 98 | 8 | 56* | 14 | -2
CCC1(c2ccc(Cl)cc2)NC(=O)N(Cc2ccc(C(=O)OC)cc2)C1=O (centres undefined) | -1 | i | -1 | 97 | 3 | -17 | · | ·
COc1ccc(C2=NOC3(CC(=O)N(c4ccc(C)cc4)C3=O)C2)c(OC)c1 (centres undefined) | 1 | i | -4 | 101 | -3 | 1 | · | ·
COc1ccc(-c2cc3ccccc3n2CC(O)Cn2nc(C)cc2C)cc1 (centres undefined) | 3 | i | -6 | 106 | 2 | 10 | · | ·
CC(=O)Nc1sc2c(c1C(c1ccccn1)N1CCCC1)CCCC2 (centres undefined) | -1 | i | -9 | 103 | -4 | -6 | · | ·
CCOc1ccccc1C(=O)Nc1cc2c(cc1N1CCCC1)n(CC)c(=O)n2CC | 19 | ? | -10 | 97 | 6 | 15 | 1 | 0
CC(=O)N(Cc1ccccc1)C1CC(=O)N(Cc2ccccc2)C1=O (centres undefined) | -13 | i | 1 | 96 | 6 | -4 | · | ·
CCOc1ncccc1C(=O)OCC(=O)c1c(N)n(C)c(=O)n(C)c1=O | -2 | i | 1 | 187 | -6 | 5 | -8 | 0
CC#CCN1c2ccccc2[C@]23C[C@@H](C(=O)OC)N=C2NC(C(=O)OC)=C(C(=O)OC)[C@H]13 | -1 | i | -3 | 103 | 16 | -2 | · | ·
Nc1ccc(S(=O)(=O)Nc2cc(Cl)c(N)c(Cl)c2)cc1 | -6 | i | -5 | 95 | -5 | 23 | · | ·
Cc1cc(Cl)ccc1NC(=O)CCC(=O)N/N=C/c1cc([N+](=O)[O-])ccc1O | 0 | i | -11 | 94 | 3 | 105* | -1 | 3
CCCNC(=O)C1(CC2CC(c3ccccc3)=NO2)CCN(C(=O)C2(C)CC2)CC1 (centres undefined) | 10 | i | -9 | 99 | -10 | 8 | · | ·
CS(=O)(=O)N1CCN(C(=O)c2cc(-c3cccnc3)nc3ccc(Br)cc23)CC1 | 2 | i | 5 | 97 | 6 | 64* | -15 | -6
O=C(N/N=C/c1ccc(O)cc1)Nc1cccc2nsnc12 | 6 | i | -37 | 99 | -11 | 24 | · | ·
Cc1ccc(S(=O)(=O)N2CCCC2C(=O)O)s1 (centres undefined) | 8 | i | 1 | 103 | 11 | -6 | · | ·
O=C(NCCCCCCNC(=O)OCc1ccccc1)OCc1ccccc1 | -2 | i | -10 | 100 | 20 | 35 | · | ·
COc1ccc(N2CCN(C(=O)c3ccc(S(=O)(=O)NCc4ccco4)cc3)CC2)cc1 | -8 | i | 0 | 94 | 19 | 0 | -5 | -8
O=C(Nc1cccc(Cl)c1)Nc1cnccn1 | -1 | i | -5 | 100 | 10 | -4 | -2 | 2
COc1ccc(NC(=O)Nc2cnccn2)cc1OC | 0 | i | -8 | 90 | 11 | -9 | -3 | 8
COc1ccc(C(=O)Nc2cc(C)nn2-c2nc3ccccc3[nH]2)c(OC)c1 | 2 | i | -22 | 90 | 10 | 7 | 19 | -6
CCCNC(=O)c1ccccc1NC(=O)c1ccccc1N(C)S(C)(=O)=O | 0 | i | -7 | 100 | 11 | -1 | · | ·
O=C(O)c1cccc(S(=O)(=O)N2CCCC2)c1 | 3 | i | 0 | 100 | 4 | 25 | · | ·
O=C1C=CC(=O)c2c(O)c(N3CCN(CCO)CC3)c(Cl)c(O)c21 | 10 | ? | 31 | 104 | 55* | 80* | 44* | 8
SMILES | Exocytosis inh | Myeloid diff MLP | ATG4B inh | ABCB6 inh 2 | CendR NRP1 mod | Arrestin-AP2 inh | Arr AP2 CP1 | GST GSH counter
Cn1c(N)c(C(=O)COC(=O)c2cncc(Br)c2)c(=O)n(C)c1=O | 3 | i | -1 | 100 | -1 | 61* | -9 | 6
CC12CCC(=O)N1C(C(=O)OCC(=O)Nc1ccc(C(F)(F)F)cc1)CS2 (centres undefined) | 1 | i | -4 | 94 | 8 | 10 | -4 | -6
CC(CCN1CCC(n2nccc2NC(=O)c2ccccc2Cl)CC1)c1ccccc1 (centres undefined) | -7 | i | -8 | 97 | 8 | -9 | · | ·
C[C@@H]1CN([C@@H](C)CO)C(=O)c2cc(N(C)C)ccc2O[C@@H](C)CCCCO[C@@H]1CN(C)Cc1ccc2c(c1)OCO2 | -2 | i | · | 95 | -31 | · | · | ·
COc1ccccc1C(C(=O)c1ccccc1)c1ccc(O)cc1 (centres undefined) | -14 | i | · | · | -6 | · | · | ·
COC(=O)c1nc(-c2ccc(C)cc2)oc1N(C)C | -1 | i | -3 | 98 | 2 | 59* | 10 | 11
Cc1ccc(CCCNC(=O)C2CCC(=O)N(Cc3cccc(F)c3)C2)cc1 (centres undefined) | 0 | ? | 7 | 104 | 5 | 8 | -10 | 3
Cc1cc(NC(=O)c2ccccc2)n(-c2nc3ccccc3[nH]2)n1 | -2 | i | -3 | 97 | 4 | 17 | -3 | -1
O=C(Nc1cccc2ccccc12)c1ccc([N+](=O)[O-])o1 | 1 | · | -2 | 98 | 13 | -3 | · | ·
CC(=O)N/N=C\c1cccc(OC/C=C/c2ccccc2)c1 | 0 | i | -6 | 101 | -1 | 58* | -16 | 0
O=C(O)c1cc(-c2ccccc2)nn1CC1CC(c2cccc([N+](=O)[O-])c2)=NO1 (centres undefined) | · | · | 2 | · | · | · | · | ·
Cc1cnc(NC(=O)Nc2ccccc2)c(C)n1 | -4 | i | 0 | 110 | 5 | -3 | -14 | -2
COc1ccc(CC(NC(C)=O)C(=O)NC2CCN(c3nc(C)cc(C)c3C#N)CC2)cc1 (centres undefined) | 3 | i | 0 | 99 | -5 | 55* | 0 | -1
Cc1cc(C)n(-c2nc(Nc3ccccc3)nc(-n3nc(C)cc3C)n2)n1 | -2 | i | -9 | 102 | -11 | 5 | · | ·

Screening results deposited in PubChem by several laboratories.
